Measurements: ChEMBL document CHEMBL1129480, “Design and synthesis of 1-aminocycloalkane-1-carboxylic acid-substituted deltorphin analogues: unique delta and mu opioid activity in modified peptides” (J Med Chem, 1996)
Square brackets hold non-standard residues; d marks the D form. Peptide text beside a SMILES is read from it. Ac6c = NC1(C(=O)O)CCCCC1; Ac5c = NC1(C(=O)O)CCCC1; Ac3c = NC1(C(=O)O)CC1

Columns and labels:
[1] = biological target: Delta-type opioid receptor (Mus musculus, UniProt P32300); assay: Inhibitory activity against Opioid receptor delta 1 of mouse vas deferens (MVD); format: tissue-based
Sequence of Delta-type opioid receptor (Mus musculus, UniProt P32300) (P32300 whole entry): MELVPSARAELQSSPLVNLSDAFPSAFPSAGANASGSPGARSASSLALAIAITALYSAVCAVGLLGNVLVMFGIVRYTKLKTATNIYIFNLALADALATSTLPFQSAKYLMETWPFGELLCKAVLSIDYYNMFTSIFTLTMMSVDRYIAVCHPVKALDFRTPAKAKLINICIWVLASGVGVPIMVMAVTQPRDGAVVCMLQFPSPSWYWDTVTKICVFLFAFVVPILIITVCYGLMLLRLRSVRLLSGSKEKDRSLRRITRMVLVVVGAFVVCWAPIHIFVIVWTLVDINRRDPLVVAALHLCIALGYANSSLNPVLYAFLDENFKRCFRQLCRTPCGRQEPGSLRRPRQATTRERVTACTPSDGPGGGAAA

[2] = biological target: Delta-type opioid receptor (Rattus norvegicus, UniProt P33533); assay: Displacement of [3H]DPDPE (0.63 nM) from Opioid receptor delta 1
Sequence of Delta-type opioid receptor (Rattus norvegicus, UniProt P33533) (P33533 whole entry): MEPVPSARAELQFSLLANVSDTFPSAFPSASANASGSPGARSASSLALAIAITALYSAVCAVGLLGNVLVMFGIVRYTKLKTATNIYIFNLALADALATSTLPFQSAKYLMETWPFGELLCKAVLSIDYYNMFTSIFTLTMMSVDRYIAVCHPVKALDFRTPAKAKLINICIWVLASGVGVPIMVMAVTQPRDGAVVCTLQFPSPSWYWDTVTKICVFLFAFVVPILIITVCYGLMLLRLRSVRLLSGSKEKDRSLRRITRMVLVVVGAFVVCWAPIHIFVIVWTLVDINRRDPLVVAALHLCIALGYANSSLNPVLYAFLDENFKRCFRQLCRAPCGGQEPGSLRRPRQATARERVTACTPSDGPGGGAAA
Summary of the method: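 Rat brain synaptosomal membranes, preincubated, incubated with [3H]DPDPE in 50 mM HEPES pH 7.5, 5 mM MgCl2, glycerol, protease inhibitors, 120 min at 22-23 °C. Nonspecific baseline from 2 µM unlabeled peptide. Filtered, washed with ice-cold buffer plus 0.01% BSA or lactalbumin. Duplicates, 6-14 concentrations over 1000-fold, or triplicates with 25-35 concentrations for one/two-site fits. Ki via Cheng-Prusoff.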

Mu-type opioid receptor [3] = biological target: Mu-type opioid receptor (Rattus norvegicus, UniProt P33535); assay: Displacement of [3H]DAGO (1.28 nM) from Opioid receptor mu 1
Sequence of Mu-type opioid receptor (Rattus norvegicus, UniProt P33535) (P33535 whole entry): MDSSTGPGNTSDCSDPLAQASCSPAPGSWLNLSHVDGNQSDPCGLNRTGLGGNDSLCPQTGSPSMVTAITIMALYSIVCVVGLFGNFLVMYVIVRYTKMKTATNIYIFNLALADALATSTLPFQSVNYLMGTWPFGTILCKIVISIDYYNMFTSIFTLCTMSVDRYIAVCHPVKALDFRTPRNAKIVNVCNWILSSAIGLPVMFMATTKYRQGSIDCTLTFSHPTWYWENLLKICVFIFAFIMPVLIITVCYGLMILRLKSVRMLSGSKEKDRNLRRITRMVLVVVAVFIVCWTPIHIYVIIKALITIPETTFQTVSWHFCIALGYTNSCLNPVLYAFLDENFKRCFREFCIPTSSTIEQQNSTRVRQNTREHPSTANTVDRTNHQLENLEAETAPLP
Summary of the method: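 Rat brain synaptosomal membranes, preincubated, in 50 mM HEPES pH 7.5, 5 mM MgCl2, glycerol, protease inhibitors with [3H]DAGO for 120 min at 22-23 °C. Baseline set with 2 µM unlabeled peptide. Filtration, washes with ice-cold buffer containing 0.01% BSA or lactalbumin. Duplicates over 6-14 concentrations spanning 1000-fold, or triplicates with 25-35 concentrations fitted to one- or two-site models. Ki from IC50 by Cheng-Prusoff.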

Mu-type opioid receptor [4] = biological target: Mu-type opioid receptor (Cavia porcellus, UniProt P97266); assay: Compound was evaluated for its inhibitory activity towards Opioid receptor mu 1 of guinea pig ileum (GPI); format: tissue-based
Sequence of Mu-type opioid receptor (Cavia porcellus, UniProt P97266) (P97266 whole entry): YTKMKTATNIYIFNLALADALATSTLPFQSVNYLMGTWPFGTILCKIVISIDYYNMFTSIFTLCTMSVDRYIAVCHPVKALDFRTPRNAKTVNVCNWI
Summary of the method: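 Guinea pig ileum segment (2-3 cm) in 20 mL organ bath with 70 µM hexamethonium bromide and 0.125 µM mepyramine maleate, 95% O2/5% CO2, 36 °C. Transmural stimulation, 0.5 ms square pulses at 0.1 Hz, 1.5× maximal-twitch voltage (~30 V). Dose-response curves against reference agonists (dermorphin or morphine). IC50 as mean ± SE of four independent experiments.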

**Q.** `CC(C)[C@H](NC(=O)[C@H](CC(=O)O)NC(=O)C1(NC(=O)[C@H](C)NC(=O)[C@@H](N)Cc2ccc(O)cc2)CCCC1)C(=O)N[C@H](C(=O)NCC(N)=O)C(C)C` (H-YA[Ac5c]DVVG-NH2) was tested. Which IC50 [1] did it give?
**A.** 1640 nM

**Q.** And the Ki [2]?
**A.** 15.4 nM

**Q.** What about the Ki (Mu-type opioid receptor [3]) of the same compound?
**A.** 6820 nM

**Q.** What about the IC50 (Mu-type opioid receptor [4]) of the same compound?
**A.** > 10000 nM

**Q.** With `CC(C)[C@H](NC(=O)[C@H](CC(=O)O)NC(=O)C1(NC(=O)C2(NC(=O)[C@@H](N)Cc3ccc(O)cc3)CCCCC2)CCCCC1)C(=O)N[C@H](C(=O)NCC(N)=O)C(C)C` (H-Y[Ac6c][Ac6c]DVVG-NH2) as the compound, how does the Ki [2] read?
**A.** 87.8 nM

**Q.** And the Ki (Mu-type opioid receptor [3])?
**A.** 14800 nM

**Q.** With `CC(C)[C@H](NC(=O)[C@H](CC(=O)O)NC(=O)C1(NC(=O)[C@H](C)NC(=O)[C@@H](N)Cc2ccc(O)cc2)CCCCC1)C(=O)N[C@H](C(=O)NCC(N)=O)C(C)C` (H-YA[Ac6c]DVVG-NH2) as the compound, how does the IC50 [1] read?
**A.** 540 nM

**Q.** What about the Ki [2] of the same compound?
**A.** 3.28 nM

**Q.** And the Ki (Mu-type opioid receptor [3])?
**A.** 5460 nM

**Q.** What about the IC50 (Mu-type opioid receptor [4]) of the same compound?
**A.** > 10000 nM

**Q.** For `CC(C)[C@H](NC(=O)[C@H](CC(=O)O)NC(=O)C1(NC(=O)[C@H](C)NC(=O)[C@@H](N)Cc2ccc(O)cc2)CC1)C(=O)N[C@H](C(=O)NCC(N)=O)C(C)C` (H-YA[Ac3c]DVVG-NH2), which IC50 [1] is on record?
**A.** 458 nM

**Q.** And the Ki [2]?
**A.** 19 nM

**Q.** And the Ki (Mu-type opioid receptor [3])?
**A.** 10200 nM

**Q.** What about the IC50 (Mu-type opioid receptor [4]) of the same compound?
**A.** > 10000 nM

**Q.** What does the source list for `CC(C)[C@H](NC(=O)[C@@H](NC(=O)C1(NC(=O)[C@H](Cc2ccccc2)NC(=O)[C@H](C)NC(=O)[C@@H](N)Cc2ccc(O)cc2)CC1)C(C)C)C(=O)NCC(N)=O` (H-YAF[Ac3c]VVG-NH2)?
**A.** IC50 [1]: 0.43 nM; Ki [2]: 0.054 nM; Ki (Mu-type opioid receptor [3]): 0.27 nM; IC50 (Mu-type opioid receptor [4]): 15 nM

**Q.** Which Ki [2] does the source give for `CC(C)[C@H](NC(=O)[C@H](CC(=O)O)NC(=O)[C@H](Cc1ccccc1)NC(=O)[C@@H](C)NC(=O)[C@@H](N)Cc1ccc(O)cc1)C(=O)N[C@H](C(=O)NCC(N)=O)C(C)C` [DELTORPHIN C] here?
**A.** 0.15 nM

**Q.** What about the Ki (Mu-type opioid receptor [3]) of the same compound?
**A.** 147 nM

**Q.** And the IC50 (Mu-type opioid receptor [4])?
**A.** 337 nM

**Q.** What does the source list for `CC(C)[C@H](NC(=O)[C@@H](NC(=O)C1(NC(=O)[C@H](Cc2ccccc2)NC(=O)[C@H](C)NC(=O)[C@@H](N)Cc2ccc(O)cc2)CCCC1)C(C)C)C(=O)NCC(N)=O` (H-YAF[Ac5c]VVG-NH2)?
**A.** IC50 [1]: 0.19 nM; Ki [2]: 0.054 nM; Ki (Mu-type opioid receptor [3]): 0.58 nM; IC50 (Mu-type opioid receptor [4]): 140 nM

**Q.** `CC(C)[C@H](NC(=O)[C@H](CC(=O)O)NC(=O)C1(NC(=O)[C@@H](N)Cc2ccc(O)cc2)CCCCC1)C(=O)N[C@H](C(=O)NCC(N)=O)C(C)C` (H-Y[Ac6c]DVVG-NH2) was tested. Which Ki [2] did it give?
**A.** 5260 nM

**Q.** And the Ki (Mu-type opioid receptor [3])?
**A.** 441000 nM

**Q.** Which results are given for `CC(C)[C@H](NC(=O)[C@H](CC(=O)O)NC(=O)[C@H](Cc1ccccc1)NC(=O)C1(NC(=O)[C@@H](N)Cc2ccc(O)cc2)CCCCC1)C(=O)N[C@H](C(=O)NCC(N)=O)C(C)C` (H-Y[Ac6c]FDVVG-NH2)?
**A.** Ki [2]: 2.48 nM; Ki (Mu-type opioid receptor [3]): 3110 nM

**Q.** For `CC(C)[C@H](NC(=O)[C@@H](NC(=O)C1(NC(=O)[C@H](Cc2ccccc2)NC(=O)[C@H](C)NC(=O)[C@@H](N)Cc2ccc(O)cc2)CCCCC1)C(C)C)C(=O)NCC(N)=O` (H-YAF[Ac6c]VVG-NH2), which IC50 [1] is on record?
**A.** 0.52 nM

**Q.** And the Ki [2]?
**A.** 0.045 nM

**Q.** What about the Ki (Mu-type opioid receptor [3]) of the same compound?
**A.** 2.45 nM

**Q.** And the IC50 (Mu-type opioid receptor [4])?
**A.** 558 nM
